pIC50: −log10 of the molar value. Activity calls are given as the source filed them. The calls are words filed in the database; no cut-off is given here.
Assays:
HEK293 [1] = experiment: Inhibition of LiCl-activated Wnt signaling in HEK293 cells at 0.3 to 3 uM by TOPFlash reporter gene assay; type: cell-based; details: Homo sapiens
Procedure, shortened: (§1)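 Stable HEK293T Super 8xTOPFlash reporter line (pGL4.83 backbone, puromycin-selected), stimulated with 25 mM LiCl to stabilize β-catenin. Treated with compound in DMSO or DMSO. Luciferase read in 96- or 24-well format. AMPK inhibitor compound C used at 5 μM where applied. At least three independent repeats.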

HEK293 [2] = experiment: Effect on FOP reporter expression in LiCl-induced HEK293T cells incubated for 24 hrs by luciferase reporter gene assay; type: functional, cell-based; details: Homo sapiens
Procedure, shortened: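 HEK293T cells transiently transfected with Super 8x TOPFlash or 8x FOPFlash plus control Renilla reporter. Wnt signaling activated with LiCl or Wnt3A. Cells treated with DMSO or compound in DMSO. Luciferase activity read.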

LS174T [3] = experiment: Cytotoxicity against human LS174T cells assessed as reduction in cell viability by Vi-Cell XR cell viability analyzer-based assay; type: functional
Procedure, shortened: (§2)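 Colon cancer cells plated at 3.5×10^4 per well in 12-well plates. LS174T were in EMEM + 10% FBS; DLD-1 were in DMEM + 10% FBS. After 24 h, compound in DMSO added (DMSO control). Cell number and viability counted on a Vi-Cell XR analyzer. Triplicate wells.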

DLD-1 [4] = experiment: Cytotoxicity against human DLD1 cells assessed as reduction in cell viability by Vi-Cell XR cell viability analyzer-based assay; type: functional; procedure, shortened: as §2
Homo sapiens [5] = organism: Homo sapiens; experiment: Inhibition of Wnt in human DLD1 cells assessed as reduction in Axin2 expression at 1 to 3 uM by Western blot analysis; type: cell-based
Procedure, shortened: (§3)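 Colorectal cancer cells (DLD-1, LS174T, SW620) treated with a compound dose series in DMSO. Lysates immunoblotted for Axin2, c-Myc and cyclin D1. At least three independent repeats.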

Homo sapiens [6] = organism: Homo sapiens; experiment: Inhibition of Wnt in human SW620 cells assessed as reduction in Axin2 expression at 1 uM by Western blot analysis; type: cell-based; procedure, shortened: as §3
LS174T [7] = experiment: Inhibition of Wnt in human LS174T cells assessed as reduction in Axin2 expression at 1 uM by Western blot analysis; type: cell-based; procedure, shortened: as §3
Homo sapiens [8] = organism: Homo sapiens; experiment: Inhibition of Wnt in human DLD1 cells assessed as reduction in c-Myc expression at 1 to 3 uM by Western blot analysis; type: cell-based; procedure, shortened: as §3
Homo sapiens [9] = organism: Homo sapiens; experiment: Inhibition of Wnt in human SW620 cells assessed as reduction in c-Myc expression at 1 uM by Western blot analysis; type: cell-based; procedure, shortened: as §3
LS174T [10] = experiment: Inhibition of Wnt in human LS174T cells assessed as reduction in c-Myc expression at 1 uM by Western blot analysis; type: cell-based; procedure, shortened: as §3
Homo sapiens [11] = organism: Homo sapiens; experiment: Inhibition of Wnt in human DLD1 cells assessed as reduction in cyclin-D1 expression at 1 to 3 uM by Western blot analysis; type: cell-based; procedure, shortened: as §3
Homo sapiens [12] = organism: Homo sapiens; experiment: Inhibition of Wnt in human SW620 cells assessed as reduction in cyclin-D1 expression at 1 uM by Western blot analysis; type: cell-based; procedure, shortened: as §3
LS174T [13] = experiment: Inhibition of Wnt in human LS174T cells assessed as reduction in cyclin-D1 expression at 1 uM by Western blot analysis; type: cell-based; procedure, shortened: as §3
[14] = molecular target: T1, AMP-activated protein kinase, AMPK (Homo sapiens) (UniProt P54646+O43741+P54619+Q9UGJ0+Q9Y478+Q13131+Q9UGI9); experiment: Activation of AMPK in human LS174T cells assessed as increase in AMPK phosphorylation at T172 residue at 3 uM by Western blot analysis; type: cell-based
Procedure, shortened: (§4)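 Cells lysed in 50 mM HEPES, 100 mM NaCl, 2 mM EDTA, 1% glycerol, 50 mM NaF, 1 mM Na3VO4, 1% Triton X-100 with protease inhibitors. Western blot probed for total and phospho-AMPK and total and phospho-ACC, with actin loading control. Compounds given in DMSO. At least three independent repeats.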

[15] = molecular target: T1, AMP-activated protein kinase, AMPK (Homo sapiens); experiment: Activation of AMPK in human LS174T cells assessed as […] phosphorylation at S79 residue at 3 uM by Western blot analysis; type: cell-based; procedure, shortened: as §4
HEK293 [16] = experiment: Inhibition of LiCl-activated Wnt signaling in HEK293 cells at 3 uM in presence of AMPK inhibitor compound C by TOPFlash reporter gene assay; type: cell-based; details: Homo sapiens; procedure, shortened: as §1
DLD-1 [17] = experiment: Induction of mitochondrial membrane potential disruption in human DLD1 cells measured after 2 hrs by TMRM staining based fluorescence microscopic analysis; details: Mitochondria
Procedure, shortened: (§5)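 Cells grown one day in 24-well plates: DLD-1 in DMEM + 10% serum, LS174T in RPMI1640 + 5% serum. Treated 2 h with compound in DMSO or DMSO, then stained with 100 nM TMRM for 15 min. Rinsed once with PBS and imaged by fluorescence microscopy at 568 nm.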

LS174T [18] = experiment: Induction of mitochondrial membrane potential disruption in human LS174T cells measured after 2 hrs by TMRM staining based fluorescence microscopic analysis; details: Mitochondria; procedure, shortened: as §5
HEK293 [19] = experiment: Inhibition of LiCl-activated Wnt signaling in HEK293 cells at 3 uM by TOPFlash reporter gene assay; type: cell-based; details: Homo sapiens; procedure, shortened: as §1
DLD-1 [20] = experiment: Uncoupling of mitochondrial oxidative phosphorylation in human DLD1 cells assessed as increase in oxygen consumption rate at 3 uM in presence of oligomycin A by seahorse XFe96 analyser based assay; details: Mitochondria
Procedure, shortened: (§6)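 DLD-1 cells, about 3×10^4 per XF96 well, in XF medium with 25 mM glucose and 1 mM pyruvate. Mito stress sequence: oligomycin A 1 μM, then test compound 3 μM in DMSO in place of FCCP (FCCP 1 μM as control), then rotenone/antimycin A 1 μM each. Oxygen consumption rate recorded.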

[21] = molecular target: T1, AMP-activated protein kinase, AMPK (Homo sapiens); experiment: Activation of AMPK (unknown origin) assessed as increase in AMPK phosphorylation at T172 residue at 3 uM by Western blot analysis; type: protein-complex assay; procedure, shortened: as §4
[22] = molecular target: T1, AMP-activated protein kinase, AMPK (Homo sapiens); experiment: Activation of AMPK (unknown origin) assessed as […] phosphorylation at S79 residue at 3 uM by Western blot analysis; type: protein-complex assay; procedure, shortened: as §4
Liver [23] = experiment: Uncoupling of mitochondrial oxidative phosphorylation in mouse liver mitochondria assessed as increase in oxygen consumption rate at 1 to 5 uM in presence of oligomycin A by seahorse XFe96 analyser based assay
Procedure, shortened: (§7)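 Mouse liver mitochondria isolated by differential centrifugation in mannitol/sucrose/HEPES/EGTA buffer, pH 7.2. Loaded at 6 μg/well in KCl/HEPES/MgCl2/KH2PO4 respiration buffer, pH 7.2, at 37 °C. OCR measured on XFe96.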

HEK293 [24] = experiment: Inhibition of LiCl-activated Wnt signaling in HEK293 cells at […] by TOPFlash reporter gene assay; type: cell-based; details: Homo sapiens
Procedure, shortened: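 Stable HEK293T line carrying Super 8xTOPFlash subcloned into pGL4.83 (hRlucP/Puro), selected with puromycin; Wnt signaling activated with 25 mM LiCl, compound added in DMSO (DMSO control); luciferase reporter readout. At least three independent repeats.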

LS174T [25] = experiment: Inhibition of glucose metabolism in human LS174T cells assessed as reduction in ATP level at 10 mM by luminescence assay; type: functional, cell-based
[26] = molecular target: T1, AMP-activated protein kinase, AMPK (Homo sapiens); experiment: Activation of AMPK in human LS174T cells assessed as increase in AMPK phosphorylation at T172 residue at 3 uM measured within 15 mins by Western blot analysis; type: cell-based; procedure, shortened: as §4
[27] = molecular target: T1, AMP-activated protein kinase, AMPK (Homo sapiens); experiment: Activation of AMPK in human LS174T cells assessed as […] phosphorylation at S79 residue at 3 uM measured within 15 mins by Western blot analysis; type: cell-based; procedure, shortened: as §4
DLD-1 [28] = experiment: Induction of mitochondrial dysfunction in human DLD1 cells assessed as reduction in mitochondrial ATP production at 3 uM by Seahorse XF real-time assay; details: Mitochondria
Procedure, shortened: (§8)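 About 3×10^4 cells seeded per well in XF96 plates. Next day medium switched to Seahorse XF medium with 25 mM glucose and 1 mM pyruvate. Compound given at 3 μM in DMSO; FCCP 1 μM as reference. Mitochondrial and glycolytic ATP production rates measured by XF Real-Time ATP Rate Assay.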

DLD-1 [29] = experiment: Induction of mitochondrial dysfunction in human DLD1 cells assessed as increase in glycolytic ATP production at 3 uM by Seahorse XF real-time assay; details: Mitochondria; procedure, shortened: as §8
LS174T [30] = experiment: Induction of mitochondrial dysfunction in human LS174T cells assessed as reduction in mitochondrial ATP production at 3 uM by Seahorse XF real-time assay; details: Mitochondria; procedure, shortened: as §8
LS174T [31] = experiment: Induction of mitochondrial dysfunction in human LS174T cells assessed as increase in glycolytic ATP production at 3 uM by Seahorse XF real-time assay; details: Mitochondria; procedure, shortened: as §8
DLD-1 [32] = experiment: Uncoupling of mitochondrial oxidative phosphorylation in human DLD1 cells at 3 uM in presence of oligomycin A by seahorse XFe96 analyser based assay; details: Mitochondria; procedure, shortened: as §6
Liver [33] = experiment: Uncoupling of mitochondrial oxidative phosphorylation in mouse liver mitochondria assessed as increase in oxygen consumption rate in presence of oligomycin A by seahorse XFe96 analyser based assay; procedure, shortened: as §7
LS174T [34] = experiment: Inhibition of LiCl-induced Wnt signaling in human LS174T cells assessed as reduction in beta-catenin accumulation; type: cell-based
HEK293 [35] = experiment: Inhibition of LiCl-activated Wnt signaling in HEK293 cells at 10 uM by TOPFlash reporter gene assay; type: cell-based; details: Homo sapiens; procedure, shortened: as §1
DLD-1 [36] = experiment: Inhibition of mitochondrial oxidative phosphorylation in human DLD1 cells assessed as reduction in oxygen consumption rate by seahorse XFe96 analyser based assay; details: Mitochondria
Procedure, shortened: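 DLD-1 cells, ~3×10^4 per well, seeded a day ahead; medium switched to Seahorse XF modified medium with 25 mM glucose and 1 mM pyruvate. Mitochondrial stress test: 1 μM oligomycin A, test compound in DMSO in place of FCCP, then 1.0 μM rotenone plus 1.0 μM antimycin A. OCR recorded; ATP production rate by real-time ATP rate assay.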

SMILES: O=C(Nc1ccc(C(F)(F)F)cc1)Nc1cc(F)c(F)c(F)c1
- inhibition (HEK293 [1]): Active
- Activity (HEK293 [2]): inactive
- pIC50 (LS174T [3]): 6.26
- pIC50 (DLD-1 [4]): 6.27
- inhibition (Homo sapiens [5]): Active
- inhibition (Homo sapiens [6]): Active
- inhibition (LS174T [7]): Active
- inhibition (Homo sapiens [8]): Active
- inhibition (Homo sapiens [9]): Active
- inhibition (LS174T [10]): Active
- inhibition (Homo sapiens [11]): Active
- inhibition (Homo sapiens [12]): Active
- inhibition (LS174T [13]): Active
- Activity [14]: Active
- Activity [15]: Active
- inhibition (HEK293 [16]): Active
- Activity (DLD-1 [17]): Active
- Activity (LS174T [18]): Active

SMILES: CN(c1ccc([N+](=O)[O-])c2ccccc12)S(=O)(=O)c1cc(Cl)ccc1Cl
- inhibition (HEK293 [19]): inactive
- Activity (DLD-1 [20]): inactive
- Activity [21]: inactive
- Activity [22]: inactive
- Activity (Liver [23]): inactive

SMILES: OC[C@H]1OC(O)C[C@@H](O)[C@@H]1O (some centres undefined)
- inhibition (HEK293 [24]): Active
- inhibition (LS174T [25]): Active

SMILES: Cc1cc([N+](=O)[O-])ccc1NS(=O)(=O)c1cc(Cl)ccc1Cl
- Activity [26]: Active
- Activity [27]: Active
- Activity (DLD-1 [28]): Active
- Activity (DLD-1 [29]): Active
- Activity (LS174T [30]): Active
- Activity (LS174T [31]): Active
- Activity (DLD-1 [17]): Active
- Activity (LS174T [18]): Active
- Activity (DLD-1 [32]): Active
- Activity (DLD-1 [20]): Active
- Activity (Liver [33]): Dose-dependent effect
- inhibition (LS174T [34]): Active

SMILES: N#Cc1c(O)c2c(-c3ccc(-c4ccccc4O)cc3)csc2[nH]c1=O
- inhibition (HEK293 [35]): inactive

SMILES: CCCCCCC1C(=O)O[C@H](C)[C@H](NC(=O)c2cccc(NC=O)c2O)C(=O)O[C@@H](C)[C@@H]1OC(=O)CC(C)C (some centres undefined)
- inhibition (DLD-1 [36]): Active
